Experiments:
Dipeptidyl peptidase 4 = Dipeptidyl peptidase 4 (Homo sapiens, UniProt P27487); experiment: Inhibition of human placental DPP4
Mus musculus = experiment: Reduction of glucose level in po dosed C57BL/6 mouse by oral glucose tolerance test; assay type: functional, organism-based
Summary of the method: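 Male C57BL/6 mice, 7-8 per group, fasted 20 h, given vehicle or inhibitor by oral gavage at various doses. Oral glucose challenge (5 g/kg) 60 min later. Blood glucose read at 5 time points over 120 min.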

Rattus norvegicus [1] = experiment: Inhibition of DPP4 in po dosed Sprague-Dawley rat plasma after 24 hrs; assay type: functional, organism-based
Summary of the method: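 Sprague-Dawley rats, 4-6 per inhibitor, single oral gavage dose across a dose range. Plasma DPP-IV activity sampled 6 times over 24 h post-dose. Percent change derived by comparing each treated sample's plasma activity with its own predose activity.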

Rattus norvegicus [2] = experiment: Toxicity in po dosed Sprague-Dawley rat assessed as maximum tolerated dose relative to Val-boroPro; assay type: organism-based; settings: in vivo
Rattus norvegicus [3] = experiment: Inhibition of DPP4 in Sprague-Dawley rat plasma at 6 mg/kg, po after 4 hrs; settings: read-out: INH
[4] = Toxicity in po dosed Sprague-Dawley rat assessed as maximum tolerated dose; assay type: organism-based; settings: in vivo
Summary of the method: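 Sprague-Dawley rats given escalating single doses; animals observed for adverse signs; lethargic or dead animals necropsied; maximum tolerated dose taken as the highest dose without adverse effects.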

[5] = Therapeutic index, ratio of MTD to drug level causing maximal reduction of glucose AUC in po dosed Sprague-Dawley rat; settings: in vivo

Chain of Dipeptidyl peptidase 4 (P27487 whole entry): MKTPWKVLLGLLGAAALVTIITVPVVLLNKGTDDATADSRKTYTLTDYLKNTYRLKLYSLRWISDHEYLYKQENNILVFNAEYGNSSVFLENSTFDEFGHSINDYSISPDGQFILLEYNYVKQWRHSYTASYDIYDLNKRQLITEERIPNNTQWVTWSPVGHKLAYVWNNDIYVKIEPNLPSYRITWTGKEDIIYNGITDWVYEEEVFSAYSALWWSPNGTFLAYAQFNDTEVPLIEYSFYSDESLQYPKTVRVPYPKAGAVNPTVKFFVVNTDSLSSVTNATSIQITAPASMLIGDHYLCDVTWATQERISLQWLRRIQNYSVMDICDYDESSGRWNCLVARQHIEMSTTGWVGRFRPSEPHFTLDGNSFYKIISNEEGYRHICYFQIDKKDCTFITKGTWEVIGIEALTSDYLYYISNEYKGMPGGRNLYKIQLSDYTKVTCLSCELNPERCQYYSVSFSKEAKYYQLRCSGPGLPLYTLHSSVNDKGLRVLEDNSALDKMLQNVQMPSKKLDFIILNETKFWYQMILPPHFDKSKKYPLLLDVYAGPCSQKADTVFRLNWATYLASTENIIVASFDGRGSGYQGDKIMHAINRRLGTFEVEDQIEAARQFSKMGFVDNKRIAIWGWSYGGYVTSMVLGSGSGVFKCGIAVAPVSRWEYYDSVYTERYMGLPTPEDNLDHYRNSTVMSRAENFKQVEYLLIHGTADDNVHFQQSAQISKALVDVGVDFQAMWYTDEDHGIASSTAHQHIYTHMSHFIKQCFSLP

Structure (SMILES) | Ki (Dipeptidyl peptidase 4) [nM] | Activity (Mus musculus) | Activity (Rattus norvegicus [1]) | Activity (Rattus norvegicus [2]) | inhibition in vivo at 6 mg/kg (Rattus norvegicus [3]) [%] | MTD [4] [mg/kg] | selectivity ratio [5]
N[C@@H](CCC(=O)O)C(=O)N1CCC[C@H]1B(O)O | 1.8 |  |  |  |  |  | 
NCC(=O)N1CCC[C@H]1B(O)O | 0.4 |  |  |  |  |  | 
C[C@H](N)C(=O)N1CCC[C@H]1B(O)O |  | Dose-dependent effect | Dose-dependent effect | 200 |  |  | 
CC(C)[C@H](N)C(=O)N1CCC[C@H]1B(O)O [TALABOSTAT] |  | Dose-dependent effect | Dose-dependent effect | 1 |  |  | 
C[C@H](NC(=O)[C@@H](N)CCC(=O)O)B(O)O |  | Dose-dependent effect | Dose-dependent effect | 20000 | 80 | > 500 | 
CC[C@@H](C)[C@H](N)C(=O)N1CCSC1 |  |  |  | < 12000 |  | < 300 | < 15
CC[C@H](C)[C@H](N)C(=O)N1CCSC1 |  |  |  | > 28000 |  | > 700 | > 35
CC(=O)N[C@H](C(=O)N1CCC[C@H]1B(O)O)C(C)C | 3300 |  |  |  |  |  | 
